# Measurements: PubChem BioAssay AID493187 (Sanford-Burnham Center for Chemical Genomics, 2011)
# Hit rate of the full screen: of about 340,000 compounds, about 190 (0.056%) were called active. The full list was thinned out, with actives kept by preference. Values without a mark were called inactive.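 The calls were made as follows: active = activation of 40% or more at 20 µM, a change of -40% or lower; inactive = the rest.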
# Molecular target: Hexokinase HKDC1 (Homo sapiens) (UniProt Q2TB90)
# Assay: HKDC1 hexokinase activators, primary screen, biochemical, fluorescence, uHTS (AID 493187)
# Settings: recombinant HKDC1, G6PDH/diaphorase resazurin fluorescence; at 20 µM; stronger effect = lower value
# In short: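 System: in-house human HKDC1 enzyme, G6PDH and diaphorase coupling enzymes; Quantity: 5 µg/mL HKDC1 final; Buffer or medium: Tris/MgCl2 buffer, pH 8.0; Dosing: single compound dose of 20 µM, 1% DMSO final; Times: 90 min reaction at room temperature, dark; Detection: coupled resazurin-to-resorufin fluorescence, Ex 525/Em 613 nm.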
# Chain of Hexokinase HKDC1 (Homo sapiens) (Q2TB90 whole entry, looked up): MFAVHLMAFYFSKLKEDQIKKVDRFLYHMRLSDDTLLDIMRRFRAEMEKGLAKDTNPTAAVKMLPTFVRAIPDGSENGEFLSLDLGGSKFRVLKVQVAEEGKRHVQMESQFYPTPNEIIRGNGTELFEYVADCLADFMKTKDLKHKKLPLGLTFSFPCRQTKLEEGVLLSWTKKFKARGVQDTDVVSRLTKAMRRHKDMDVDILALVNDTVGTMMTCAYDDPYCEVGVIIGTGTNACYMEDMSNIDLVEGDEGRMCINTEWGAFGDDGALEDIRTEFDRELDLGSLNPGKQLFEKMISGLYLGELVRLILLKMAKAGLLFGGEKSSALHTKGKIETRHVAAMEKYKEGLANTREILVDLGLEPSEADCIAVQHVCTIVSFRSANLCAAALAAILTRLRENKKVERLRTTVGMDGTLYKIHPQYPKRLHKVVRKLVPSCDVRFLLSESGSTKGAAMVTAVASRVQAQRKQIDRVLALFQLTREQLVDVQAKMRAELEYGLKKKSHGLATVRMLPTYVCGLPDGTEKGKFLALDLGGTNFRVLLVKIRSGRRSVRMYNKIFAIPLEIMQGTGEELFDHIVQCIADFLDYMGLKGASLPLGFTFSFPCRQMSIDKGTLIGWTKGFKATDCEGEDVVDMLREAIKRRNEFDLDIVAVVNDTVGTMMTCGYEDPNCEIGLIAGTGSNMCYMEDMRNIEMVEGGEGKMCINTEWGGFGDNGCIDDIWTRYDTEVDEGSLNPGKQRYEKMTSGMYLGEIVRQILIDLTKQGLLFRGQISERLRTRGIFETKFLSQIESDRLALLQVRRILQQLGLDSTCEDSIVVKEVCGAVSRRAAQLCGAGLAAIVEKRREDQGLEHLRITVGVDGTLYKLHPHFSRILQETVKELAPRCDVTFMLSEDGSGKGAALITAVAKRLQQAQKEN
row,SMILES,"activity change, negative = activation"
1,COc1ccc(NC(=O)CSc2ccc(-c3ccco3)nn2)c(OC)c1,47.3%
2,Clc1cccc(N=C2NN=C(c3ccc4c(c3)OCCO4)CS2)c1,-169% (active)
3,CCCc1nc2oc3c(OCC)ncnc3c2c2c1COC(C)(C)C2,37.7%
4,CC(=O)N(C1=C(Cl)C(=O)c2ccccc2C1=O)c1ccc(C(=O)O)cc1,52.2%
5,CCOC(=O)CSc1nc2ccc(C)cc2n2cnnc12,53%
6,Cc1ccc(Nc2nc(-c3sc(NC(=O)c4ccccc4)nc3C)cs2)cc1,-77.6% (active)
7,CCC(=C/c1sc2ccc3ccccc3c2[n+]1C)/C=C1\Sc2ccc3ccccc3c2N1C,45%
8,Cc1ccc2oc(=O)c3cnn(CC(=O)N4CCCCCC4)c3c2c1,-44.7% (active)
9,CCc1ccc2c(c1)C1(NN=C(c3ccccc3)S1)C(=O)N2 (stereo not drawn),-48.1% (active)
10,COc1ccc2c(c1)c(=Cc1ccc(N(C)C)cc1)c1cc(-c3ccccc3)[n+](C)n12,43.2%
11,O=c1ccc2c(-c3ccccc3S(=O)(=O)O)c3ccc(O)c(O)c3oc-2c1O,38.4%
12,O=C(c1cccnc1)N(c1cc2sc(=O)oc2c2ccccc12)S(=O)(=O)c1ccccc1,38.2%
13,O=S(=O)(Nc1ccc(O)c2ccccc12)c1ccc(OC(F)(F)F)cc1,52%
14,O=C(NC1=CC(=O)c2ccccc2C1=O)c1ccccc1,54.1%
15,C[N+](C)(CCCCCC[N+](C)(C)CCCN1C(=O)c2cccc3cccc(c23)C1=O)CCCN1C(=O)c2cccc3cccc(c23)C1=O,-66.9% (active)
16,Cc1cc(C(=O)CCl)c(C)n1CC1COc2ccccc2O1 (stereo not drawn),38.2%
17,COc1ccc(N(CC(=O)N/N=C/c2cccc3c2OCCO3)S(=O)(=O)c2ccc(NC(C)=O)cc2)cc1,38.1%
18,O=C(CSc1cccc2cccnc12)N/N=C/c1cccnc1,-52.6% (active)
19,Nc1ccc2nc3c(=O)[nH]c(=S)[nH]c3nc2c1,69.9%
20,CCOC(=O)C1=C(c2ccc(OC)cc2)C(=O)c2ccccc2C1=O,81.4%
21,CCn1cc(C(=O)NCc2ccc3c(c2)OCO3)c2cc(OC)c(OC)cc2c1=O,37.8%
22,O=c1[nH]c2ccccc2n2c(-c3ccccc3)nnc12,46.7%
23,CC(=O)/C(=N\Nc1ccc(Cl)cc1Cl)Sc1cccc2cccnc12,-40.8% (active)
24,Cc1cc(C2=NNC(=Nc3ccc(S(=O)(=O)N4CCOCC4)cc3)SC2)c(C)n1CC1CCCO1 (stereo not drawn),-70% (active)
25,O=C1C(Cl)=C(Oc2ccccc2)C(=O)c2ccccc21,65.2%
26,CC(C)(C)Nc1c(N)c(=O)oc2ccccc12,44.6%
27,COc1ccc(C(CCN(Cc2ccc(OC)c(OC)c2)C(=O)CCl)c2ccccc2)cc1 (stereo not drawn),35.4%
28,CN1c2ccc(C=O)c3c(C=O)ccc(c23)N(C)C1(C)C,36.4%
